Source: ChEMBL document CHEMBL1123739, “Relationships between DNA-binding kinetics and biological activity for the 9-aminoacridine-4-carboxamide class of antitumor agents” (J Med Chem, 1987)
Where “and” joins values, the source holds several entries; their conditions need not be identical. Identical values can stand only once. Calls of active or inactive are those of the source. No cut-off for these calls is given here.

Columns and labels:
P388 [1] = test: Percentage increase in life span treated animals over those of controls injected with P388 leukemia cells; type: functional, Mus musculus
P388 [2] = test: Compound administered intraperitoneally was evaluated for optimal dose (OD) given per day after inoculation of 10e 6 P388 leukemia cells for highest nontoxic dose; type: functional, Mus musculus
Calf thymus DNA [3] = test: DNA dissociation constant from calf thymus; type: functional; conditions: Bos taurus
Outline: (§1)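 Stopped-flow SDS-sequestration assay. Sonicated calf thymus DNA (400 µM base pairs) and 20 µM drug in 0.1 SHE buffer (2 mM HEPES, 10 µM EDTA, 99.4 mM NaCl, pH 7.0) were mixed 1:1 with 20 mM SDS at 20 °C. Absorbance decay was deconvoluted into exponential time constants by curve stripping. At least six runs were averaged; ratios were taken between time constants.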

Calf thymus DNA [4] = test: Ratio T3/T2 of DNA dissociation constant from calf thymus; type: functional; conditions: Bos taurus; outline: as §1
Calf thymus DNA [5] = test: Ratio T2/T1 of DNA dissociation constant from calf thymus; type: functional; conditions: Bos taurus; outline: as §1
Calf thymus DNA [6] = test: Logarithm of association constant for binding to DNA by ethidium displacement; type: nucleic-acid assay; conditions: Bos taurus
P388 [7] = test: Percentage increase in life span treated animals over those of controls injected with P388 leukemia cells; NA means no activity (ILS<20%) at all dose levels; type: functional; conditions: Mus musculus
Nucleic Acid = test: Difference between log K of (AT) and log K of (GC) DNA binding; type: nucleic-acid assay
Calf thymus DNA [8] = test: DNA dissociation constant was determined from calf thymus; type: functional; conditions: Bos taurus; outline: as §1
P388 [9] = test: Percentage increase in life span treated animals over those of controls injected with P388 leukemia cells; NA means no activity (ILS <20%) at all dose levels; type: functional; conditions: Mus musculus
Calf thymus DNA [10] = test: Ratio T4/T3 of DNA dissociation constant from calf thymus; type: functional; conditions: Bos taurus; outline: as §1
Calf thymus DNA [11] = test: Ratio T2/T1 of DNA dissociation constant of poly(dG-dC) from calf thymus; type: functional; conditions: Bos taurus
Calf thymus DNA [12] = test: Dissociation constant of poly(dG-dC)DNA binding in calf thymus; type: functional; conditions: Bos taurus
L1210 = test: Evaluated for concentration which when added to cultures of L1210 leukemia cells for a period of 70 hr reduces cell numbers of 50% of control cultures; type: functional, cell-based; conditions: Mus musculus, L1210, 70 h
Calf thymus DNA [13] = test: Dissociation constant of poly(dG-dC)DNA in calf thymus; type: functional; conditions: Bos taurus
Calf thymus DNA [14] = test: Ratio T3/T2 of DNA dissociation constant of poly(dG-dC) from calf thymus; type: functional; conditions: Bos taurus
P388 [15] = test: Percentage increase in life span treated animals over those of controls injected with P388 leukemia cells;NA means no activity (ILS<20%) at all dose levels; type: functional; conditions: Mus musculus
P388 [16] = test: Percentage increase in life span treated animals over those of controls injected with P388 leukemia cells; Na means no activity (ILS<20%) at all dose levels; type: functional; conditions: Mus musculus
[17] = tested on: L1210 (mouse leukemia cells); test: Ability to inhibit growth of mouse leukemia L1210 cells
Calf thymus DNA [18] = test: Ratio of DNA dissociation constant from calf thymus; type: functional; conditions: Bos taurus; outline: as §1

Row | SMILES | ILS (P388 [1]) | OD (P388 [2]) | Time constant T1 (Calf thymus DNA [3]) | Time constant T3 (Calf thymus DNA [3]) | Ratio (Calf thymus DNA [4]) | Ratio (Calf thymus DNA [5]) | Log K (Calf thymus DNA [6]) | Log K delta (Nucleic Acid) | Time constant T2 (Calf thymus DNA [8]) | Time constant T4 (Calf thymus DNA [3]) | Ratio (Calf thymus DNA [10]) | further results
1 | CN(C)CCNC(=O)c1cccc2c(N)c3ccccc3nc12 | 98 |  |  |  |  |  |  |  |  |  |  | 
2 | CN(C)CCNC(=O)c1ccc2c(N)c3ccccc3nc2c1 |  | 250 mg/kg | 6 ms | 98 ms | 3.6 | 4.5 | 7.18 and 7.66 | 0.48 | 27 ms |  |  | ILS (P388 [7]): inactive
3 | COc1cccc2nc3c(C(=O)NCCN(C)C)cccc3c(N)c12 |  |  | 6 ms | 168 ms | 5.6 | 5 | 7.68 and 7.55 | -0.18 | 30 ms |  |  | ILS (P388 [9]): inactive
4 | COc1cc(C(=O)NCCN(C)C)c2nc3ccccc3c(N)c2c1 | 72 |  | 20 ms | 311 ms | 3.9 | 4 |  | 0.76 | 79 ms | 2050 ms | 6.6 | 
5 | CN(C)CCCCCCNC(=O)c1cccc2c(N)c3ccccc3nc12 |  |  | 4 ms | 80 ms | 4.2 | 4.8 | 7.41 and 7.4 | -0.01 | 19 ms |  |  | 
6 | CN(C)CCCCNC(=O)c1cccc2c(N)c3ccccc3nc12 |  |  | 4 ms | 52 ms | 3.3 | 4 | 7.49 and 7.43 | -0.06 | 16 ms |  |  | Ratio (Calf thymus DNA [11]): 6.5; Time constant T1 (Calf thymus DNA [12]): 4 ms; IC50 (L1210): 430 nM; Time constant T2 (Calf thymus DNA [13]): 26 ms; Time constant T3 (Calf thymus DNA [13]): 86 ms; Ratio (Calf thymus DNA [14]): 3.3
7 | CN(C)CCN(C)C(=O)c1cccc2c(N)c3ccccc3nc12 |  | 30 mg/kg | 2 ms |  |  | 5.5 | 6.37 | 0 | 11 ms |  |  | IC50 (L1210): 5300 nM; ILS (P388 [9]): inactive
8 | COc1ccc2nc3c(C(=O)NCCN(C)C)cccc3c(N)c2c1 |  |  | 9 ms | 64 ms | 2.6 | 2.8 | 7.64 and 7.66 | 0.02 | 25 ms | 330 ms | 5.2 | ILS (P388 [9]): inactive
9 | COc1ccc2c(N)c3cccc(C(=O)NCCN(C)C)c3nc2c1 |  |  | 26 ms | 271 ms | 3.3 | 3.2 | 7.33 and 7.71 | 0.38 | 83 ms | 1000 ms | 3.7 | ILS (P388 [9]): inactive
10 | COc1ccc(C(=O)NCCN(C)C)c2nc3ccccc3c(N)c12 | 27 |  | 22 ms | 355 ms | 3.5 | 4.6 | 7.31 and 7.52 | 0.21 | 102 ms | 2270 ms | 6.4 | IC50 (L1210): 0.6 nM
11 | Nc1c2ccccc2nc2ccccc12 [AMINACRINE] |  | 20 mg/kg | 2.5 ms |  |  | 6.3 | 6.08 and 6.11 | 0.07 | 15 ms |  |  | IC50 (L1210): 2600 nM
12 | CN(C)CCCNC(=O)c1cccc2c(N)c3ccccc3nc12 |  | 50 mg/kg | 4 ms | 44 ms | 2.9 | 3.8 | 7.51 and 7.6 | 0.09 | 15 ms |  |  | ILS (P388 [7]): inactive
13 | COc1cccc2c(N)c3cccc(C(=O)NCCN(C)C)c3nc12 | 81 |  | 17 ms | 299 ms | 4.3 | 4.1 | 7.62 and 7.83 | 0.21 | 69 ms | 1080 ms | 3.6 | 
14 | COc1ccc2c(N)c3ccccc3nc2c1C(=O)NCCN(C)C |  |  | 7 ms | 87 ms | 4.4 | 2.9 | 7.21 and 7.12 | -0.09 | 20 ms |  |  | ILS (P388 [9]): inactive
15 | Nc1c2ccccc2nc2c(C(=O)NCCN3CCOCC3)cccc12 |  | 30 mg/kg | 4 ms | 135 ms | 3.3 | 10 | 7.29 and 7.58 | 0.29 | 40 ms | 590 ms | 4.4 | ILS (P388 [15]): inactive
16 | CN(C)CCCCCNC(=O)c1cccc2c(N)c3ccccc3nc12 |  |  | 4 ms | 58 ms | 3.6 | 4 | 7.45 | 0 | 16 ms |  |  | 
17 | CN(C)CCNS(=O)(=O)c1cccc2c(N)c3ccccc3nc12 |  | 65 mg/kg | 5 ms |  |  | 4.2 |  |  | 21 ms |  |  | ILS (P388 [16]): inactive; IC50 [17]: 13000 nM
18 | CCN(CC)CCNC(=O)c1cccc2c(N)c3ccccc3nc12 | 70 | 5.9 mg/kg | 3 ms | 51 ms | 3.9 | 4.3 | 7.26 and 7.59 | 0.33 | 13 ms | 280 ms | 5.5 | 
19 | Nc1c2ccccc2nc2c(C(=O)NCCNCCO)cccc12 | 73 | 20 mg/kg | 5 ms | 49 ms |  |  | 7.34 and 7.73 | 0.39 | 17 ms | 214 ms |  | Ratio (Calf thymus DNA [18]): 3.4 and 2.9 and 4.4
20 | CN(C)CCNC(=O)c1ccc2nc3ccccc3c(N)c2c1 |  | 12.5 mg/kg | 10 ms | 90 ms | 3.37 | 2.7 | 7.08 and 7.55 | 0.47 | 27 ms |  |  | ILS (P388 [7]): inactive
